NALP1 yeast inh: NALP1 inhibition | S. cerevisiae NALP1/ASC/caspase-1 growth, X-gal OD620, 72 h | inhibition, % at 10 µM | 280,000 compounds, 0.61% hits; in the data active = inhibition mostly above about 24%, no sharp cut-off; inactive = mostly below about 32%
NALP3 yeast inh: NALP3 inhibition in yeast; 330,000 compounds, 0.39% hits; inhibition, % at 10 µM; Yeast reconstituted NLRP3/ASC/caspase-1, beta-gal luminescence, 24 h;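 active = inhibition of 50% or more; inactive = inhibition below 50%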;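 also: plate controls were induced DMSO wells for no effect and uninduced yeast grown without galactose for full effect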
ATG4B inhibitor: ATG4B (human) cysteine protease inhibition. Q9Y4P1. ATG4B cleavage of LC3-PLA2, NBD-HPC fluorescence, 1 h. inhibition, % at 8.33 µM. 340,000 compounds, 0.51% hits. AID 504462; in the data active = inhibition above about 40%
UCH37 DUB inh: inhibitors of human deubiquitinating enzyme UCH37. purified proteasome/UCH37, Ub-AMC cleavage fluorescence. inhibition, % (no concentration beside the values). 330,000 compounds, 0.33% hits. AID 588478;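 active = mean inhibition over replicate wells above about 20%, limit read from the data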;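 also: 0% = compound-free wells with enzyme and 100% = wells lacking proteasome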
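Material: Human UCH37 enzyme supplied as purified proteasome complex | Schedule: 30 min preincubation with enzyme, 25 min cleavage at room temperature | Detection: AMC fluorescence 355/460 nm | Measure: % inhibition of Ub-AMC cleavage fluorescence | Controls: Wells without proteasome as full block, compound-free enzyme plus substrate as uninhibited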
ALR inh: human ALR oxidase inhibition via reduced H2O2. P55789. purified ALR, DTT oxidation, H2O2 HRP-luminol luminescence. inhibition, % (no concentration beside the values). 290,000 compounds, 3.8% hits. AID 485317;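 active = mean replicate inhibition above about 79%, with every replicate also reaching it, limit read from the data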
Target sequence (P55789 whole entry, looked up): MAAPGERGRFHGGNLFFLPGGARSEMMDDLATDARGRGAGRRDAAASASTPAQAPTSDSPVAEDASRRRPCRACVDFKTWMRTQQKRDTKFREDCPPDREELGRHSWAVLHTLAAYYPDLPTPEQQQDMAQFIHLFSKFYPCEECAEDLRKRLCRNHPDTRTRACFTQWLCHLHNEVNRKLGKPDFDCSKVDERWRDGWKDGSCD
Calb FLC: affects C. albicans growth with fluconazole; C. albicans CaCi-2 + fluconazole, Alamar Blue growth, 48 h; growth inhibition, % (no concentration beside the values); 300,000 compounds, 0.57% hits;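 active = growth inhibition above about 58% in most replicates, limit read from the data, passing the limit was not always enough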;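 also: all wells also contain fluconazole at 8 µg/ml as a sub-toxic cotreatment; 0% = median of DMSO wells and 100% = median of geldanamycin control wells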
NALP3 yeast conf: NALP3 inhibition confirmation in yeast | shares compounds with NALP3 yeast inh | yeast expressing human NALP3, luminescence | inhibition, % at 10 µM | 1,300 compounds, 81% hits | AID 435006; in the data active = inhibition above about 48%
Casp1 ASC ctr: active in yeast caspase-1-ASC counter-screen for NALP3 inhibitors | shares compounds with NALP3 yeast inh | yeast expressing Caspase-1-ASC, luminescence counter screen | 1,000 compounds, 66% hits | inhibition, % at 10 µM
NALP3 retest: confirmation retest of NALP3 inhibitors in yeast. shares compounds with NALP3 yeast inh. yeast expressing human NALP3, luminescence read-out. inhibition, % at 10 µM. 1,000 compounds, 53% hits
PLA2 ctr: counter-screen for ATG4B inhibitors: human phospholipase A2; shares compounds with ATG4B inhibitor; purified PLA2, NBD-C6-HPC fluorescence, 45 min; inhibition, % at 8.33 µM; 1,600 compounds, 66% hits; AID 588402
Target sequence (P04054 whole entry, looked up): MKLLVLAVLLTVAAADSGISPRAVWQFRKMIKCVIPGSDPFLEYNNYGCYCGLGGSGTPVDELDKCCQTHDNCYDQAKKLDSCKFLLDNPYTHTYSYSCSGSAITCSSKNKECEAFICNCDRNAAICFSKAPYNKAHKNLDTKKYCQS
The depositor's hits bear a star; . = no result given. Sampled rows, rich in hits. Any-hit rate of the full collection: about 4.8%. Rule as the data show it, unless noted: active = inhibition above about 50%; inactive = the rest.

SMILES	NALP1 yeast inh	NALP3 yeast inh	ATG4B inhibitor	UCH37 DUB inh	ALR inh	Calb FLC	NALP3 yeast conf	Casp1 ASC ctr	NALP3 retest	others
CC(=NN=C(N)N)c1ccccc1	.	.	.	5	.	.	.	.	.
C[C@]12CCC3[C@@H](CC[C@H]4C[C@@H](O)CC[C@]34C)C1CCC2=O (stereo partly drawn)	19	59*	2	-4	-2	80*	71*	.	.
CCOc1ccc(-c2cc(C)[n+](CCc3ccc(OC)c(OC)c3)c(-c3ccc(OCC)cc3)c2)cc1	15	13	6	4	-10	64	.	.	.
Fc1cccc(F)c1-c1nc(-c2ccc(Cl)cc2)no1	2	10	9	3	-6	-4	.	.	.
C[CH2][Hg][S]c1ccccc1C(=O)O	.	98*	1	0	11	.	99*	100*	99*
CCOc1c(Cl)cc(CNCCc2c[nH]c3ccccc23)cc1OC	-6	15	-6	7	10	-1	.	.	.
COc1ccc(-n2c(O)c(/C(C)=N/Nc3ccccc3)c(=O)[nH]c2=O)cc1	3	1	-1	7	-13	-4	.	.	.
C[C@]12C[C@@H](O)[C@H](O)CC1=CCC1C2CC[C@@]2(C)C1CC[C@@H]2O (stereo partly drawn)	.	58*	-2	1	-5	.	55*	.	.
O=c1c2ccccc2nc(SCC2CCCCO2)n1-c1ccccc1 (stereo not drawn)	16	4	50*	1	-1	2	.	.	.	PLA2 ctr=38
O=C(COC(=O)Cc1ccccc1)NC(=O)NC1CCCCC1	.	-4	0	0	0	-2	.	.	.
C[C@]12CCC(=O)C[C@@H]1CC[C@@H]1[C@@H]2CC[C@]2(C)[C@@H](O)CC[C@@H]12	.	50*	-4	3	.	.	55*	60*	42
CCc1ccccc1NC(=O)CNC1CCCCC1	10	1	3	2	-1	3	.	.	.
C[C@]12CCC3C(CC[C@H]4C[C@@H](O)CC[C@]34C)C1C[C@@H](O)[C@]2(C)O (stereo partly drawn)	.	50*	-5	1	-2	.	57*	.	.
Cc1cccc(N2C(=O)CN(Cc3ccccc3)C2=S)c1	4	25	49*	2	-12	1	.	.	.	PLA2 ctr=63*
NC(=N[N+](=O)[O-])N1CCN(C(=O)OC2CCCC2)CC1	.	.	.	1	.	.	.	.	.
C[C@]12CCC3C(CC[C@H]4C[C@@H](O)[C@H](O)C[C@]34C)C1CC[C@@H]2O (stereo partly drawn)	.	55*	3	4	-2	.	60*	.	.
CCCCOc1nc2ccccc2c(=O)n1-c1ccccc1	14	0	41*	3	-3	4	.	.	.	PLA2 ctr=49
CCC1(O)CCC2C3CCC4=CC(=O)CCC4C3CCC21CC (stereo not drawn)	.	.	-5	3	.	.	.	.	.
CCCNC(=O)N1[C@H]2CC[C@@H]1C(C(=O)OC)=C(c1ccc(F)cc1F)C2	.	15	-16	2	-2	.	.	.	.
CCCCCC(=NO)c1c(C)[nH]c2ccccc12	.	.	.	1	.	.	.	.	.
C[C@@H]1C[C@@H]([C@H](O)CC2CC(=O)NC(=O)C2)C(=O)[C@@H](C)C1	.	97*	8	.	-20	.	98*	99*	98*
CC12CCC3C(CCC4C/C(=N/O)CCC43C)C1CCC2O (stereo not drawn)	36	63*	-10	.	-13	-3	42	63*	47
CN(CC(=O)Nc1ccccc1-c1ccccc1)C1CCCCC1	9	11	73*	0	1	-1	.	.	.	PLA2 ctr=79*

High-throughput results (PubChem BioAssay)
